This is an account of results in the RNAGym collection of RNA variant scans (doi:10.1126/science.aae0568).

Fewer inactive variants are shown than the library holds.

First the molecules themselves.
B1: tRNA (parent)
chain: GUUCCGUUGGCGUAAUGGUAACGCGUCUCCCUCCUAAGGAGAAGACUGCGGGUUCGAGUCCCGUACGGAACG

This data set covers variants of B1. Nature of the data set: yeast fitness relative to wild type (ratio to wild type); higher = fitter; tRNA-Arg(CCU), competitive growth, 37 C, YPD. In short, it runs like this: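 Gene amplicons from the start population and from each of six end populations were read by 100-nucleotide paired-end sequencing. Those end populations came from pooled Saccharomyces cerevisiae strains carrying tRNA-Arg(CCU) gene variants at the native locus, competed in YPD at 37°C for 24 hours. Fitness relative to wild type was worked out from changes in genotype frequencies. Genotypes needed ≥ 100 starting reads, and estimates < 0.5 were set to 0.5.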
In the case of GUUCCGUUGGCGUAAUGGUAUCGCAUCUCCCUCCUAAGGAGAAGACUGCGGGUUCGAGUCCCGUACGUAACG [A21U G25A G68U], the yeast fitness is 0.547.

Take GUUCCGUUGGCGUAAUGGUAUCGCGUCUCCCUCCUAAGUAGACGACUGCGGGUUCGAGUCCCAUACGGAACG [A21U G39U A43C G63A]: the yeast fitness is not above 0.5.

GUUCCGUUGGCGUAAUGGUAUCGCGUCUCCCUUCUAAAGAGAAGUCUGCGGGAUCGAGUCCUCUACGGAACG [A21U C33U G38A A45U U53A C62U G63C]: the yeast fitness was not above 0.5.

GUUCCGUUGGCGUAAUGGUAUCGCGUCUCCCUCGUAAGGAGAAGACUGCGGGUUCGAGUGCCGUACGGAACG [A21U C34G C60G]: the yeast fitness was not above 0.5.

Turning to GUUCCGUUGGCGUAAUGGUAUCGCGUCUCCCUCCUAAGGAAAAGACUGCGGGUCCGAGUCCCGUACGGAACG [A21U G41A U54C], the yeast fitness turned out to be 0.723.

With GUUCCGUUGGCGUAAUGGUAUCGCGUCUCCCUUCUAAGGAGAAGACUGCGGGUUCGUGCCCCGUACGGAACG [A21U C33U A57U U59C], the yeast fitness stood at 0.639.

Turning to GUUCCGUUGGCGUAAUGGUAUCGCGUCUCCCUCCUAAGGAGAAGACUACGGGUUCGUGUCCCGUACGGAACG [A21U G48A A57U], the yeast fitness was found to be 0.714.

Consider GUUCCGUUGGCGUAAUGGUAUCGCGUCUCCCUCCUAAGGAGAAGAAUGCGGGUUCGAGUCCCGUACGGAACG [A21U C46A], for which the yeast fitness is 0.767.

With GUUCCGUUGGCGUAAUGGUAUCGCGUCUCCCUCCUAAGGAGAAGAUUGCGGGUUCGAGUCCCGUACGGAACG [A21U C46U], the yeast fitness is 0.86.

Turning to GUUCCGUUGGCGUAAUGGUAUCGCGUCUCCCUUCUAAGGAGAAGACUGCGGGUUCGAGACCCGUACGGAACG [A21U C33U U59A], the yeast fitness was not above 0.5.

Consider GUUCCGUUGGCGUAAUGGUAUCGCGUCUCCCUCCUAAGGAGAAGACUGCGGGUUUGAGUCCGGUACGGAACG [A21U C55U C62G], for which the yeast fitness was not above 0.5.

As for GUUCCGUUGGCGUAAUGGUAUCGCGUCUCCCUUCUAAGGAGAAGACUGCGGGUUCGUGCCCCGUAUGGAACG [A21U C33U A57U U59C C66U], the yeast fitness was determined as 0.538.

For the variant GUUCCGUUGGCGUAAUGGUAUCGCGUCUCCCUCCUAAGGAGAAGACUGCGGGUUGCAGUCCCGUACGGAACG [A21U C55G G56C], the yeast fitness is not above 0.5.

Turning to GUUCCGUUGGCGUAAUGGUAUCGCGUCUCCCUCCUAAGGAGAAGACUGGGGGUUCGAGUCCCGUACGGCACG [A21U C49G A69C], the yeast fitness is not above 0.5.

GUUCCGUUGGCGUAAUGGUAUCGCGUCUCCCUCCUAAGGAGAAGACUGCAGGUUCGAGUCCCGUACGGAACG [A21U G50A]: the yeast fitness was determined as 0.629.

Turning to GUUCCGUUGGCGUAAUGGUAUCGCAUCUCCCUCCUAAGGAGAAGACUGCGGGUUCGAGUUCCGUACGGAACG [A21U G25A C60U], the yeast fitness is not above 0.5.

As to GUUCCGUUGGCGUAAUGGUAUCGCGUCUCCCUUCUAAGGAGAAGACUGCGGGUUCGCGUCCCGUACGGAACG [A21U C33U A57C], the yeast fitness is not above 0.5.

With GUUCCGUUGGCGUAAUGGUAUCGCGUCUCCCUCUUAAGGAGUAGACUGCGGGUUCGAGUCCCGAACGUAACG [A21U C34U A42U U64A G68U], the yeast fitness is 0.659.

For the variant GUUCCGUUGGCGUAAUGGUAUCGCGUCUCCCUCCUAAGGAGAAGACUGCGGCUUCGAGUCUCGUACGGAACG [A21U G52C C61U], the yeast fitness was not above 0.5.

Consider GUUCCGUUGGCGUAAUGGUAUCGCGUCUCCCUCCUAAGGAGAAAACUGCGGGUUCAAGUCCCGUACGGAACG [A21U G44A G56A], for which the yeast fitness was not above 0.5.

For the variant GUUCCGUUGGCGUAAUGGUAUCGCGUCUCCCUCCUAAGGAGAAGAUUGCGGGUUCGAGUCCCGUAAGGAACG [A21U C46U C66A], the yeast fitness was not above 0.5.

Turning to GUUCCGUUGGCGUAAUGGUAUCGCGUCUCCCUCCUAAGCAGAAGACAGCGGGUUCGAGUCCCGUACGGAACG [A21U G39C U47A], the yeast fitness amounted to 0.512.

Consider GUUCCGUUGGCGUAAUGGUAUCGCGUCUCCCUGCUAAGGAGAAGACUGCGGGUUCGAAUCCCGUAUGGAACG [A21U C33G G58A C66U], for which the yeast fitness is not above 0.5.

For GUUCCGUUGGCGUAAUGGUAUCGCGUCUCCCUACUAAGCACAACACUGCGGGUUCGAGUCCCGUACGGCACG [A21U C33A G39C G41C G44C A69C], the yeast fitness was not above 0.5.

Regarding GUUCCGUUGGCGUAAUGGUAUCGCGUCUCCCUCCUAAGCAGAAGACUGCGGGUUAGCGUCCCGUACGGAACG [A21U G39C C55A A57C], the yeast fitness is not above 0.5.

As for GUUCCGUUGGCGUAAUGGUAUCGCGUCUCCCUCCUAAGGAGAAGACUGCGGGUUCGAGUCCAGUACGGAACG [A21U C62A], the yeast fitness stood at 0.613.

With GUUCCGUUGGCGUAAUGGUAUCGCGUCUCCCUCCUAAGGAGAAGACUGCGGGUUCGAGUCCUGUACGGAACG [A21U C62U], the yeast fitness amounted to 0.716.

Regarding GUUCCGUUGGCGUAAUGGUAUCACGUCUCCCUCCUAAGGAGCAGACUGCGGGUUCGAGGCCCGUACGGCACG [A21U G23A A42C U59G A69C], the yeast fitness was not above 0.5.

For GUUCCGUUGGCGUAAUGGUAUCGCAUCUCCCUCCUAAGGAGAAGACUGCAGGUUCGAGUCCCGUACGUAACG [A21U G25A G50A G68U], the yeast fitness was not above 0.5.

GUUCCGUUGGCGUAAUGGUAUCGCGUCUCCCUCCUAAGGAGAAGACUGCGGGUUUGAGUCCCGUACGGAACG [A21U C55U]: the yeast fitness is 0.607.

Consider GUUCCGUUGGCGUAAUGGUAUCGCGUCUCCCUCCUAAGGAGAAGACUGAGGGUUCGAGUCCCGUACGGAACG [A21U C49A], for which the yeast fitness is not above 0.5.

With GUUCCGUUGGCGUAAUGGUAUCGCGUCUCCCUCCUAAGGAGAAGACUGCGAGUUCGAGUCCCGUAAGGAACG [A21U G51A C66A], the yeast fitness was not above 0.5.

As for GUUCCGUUGGCGUAAUGGUAUCGCGUCUCCCUCGUAAGGAGAAGACUGCGGGUUCGAGUCCCGUACGAAACG [A21U C34G G68A], the yeast fitness was not above 0.5.

For GUUCCGUUGGCGUAAUGGUAUCACGUCUCCCUCCUAAGGAGAAGACUGCGGGUUCGAGUCCCGCACAGAACG [A21U G23A U64C G67A], the yeast fitness came to 0.568.

For GUUCCGUUGGCGUAAUGGUAUCGCGUCUCCCUCCUAAGGAACAGACUGCGGGUGCGAGUCCCGUACGGAACG [A21U G41A A42C U54G], the yeast fitness is not above 0.5.

Take GUUCCGUUGGCGUAAUGGUAUCGCGUCUCCCUCCUAAGGACACGACUGCGGGUGCGAGUCCCGUACGGCACG [A21U G41C A43C U54G A69C]: the yeast fitness was found to be 0.551.

On to GUUCCGUUGGCGUAAUGGUAUCGCGUCUCCCUCCUAACGAGAAGACUGCGGGUUCGAGUCCCGUCCGGAACG [A21U G38C A65C], for which the yeast fitness is not above 0.5.

Consider GUUCCGUUGGCGUAAUGGUAUCGCGUCUCCCUCCUAAGGAGAAGACUGCGGAUUCGAGUCCCGUACGGAACG [A21U G52A], for which the yeast fitness came out at 0.566.
